Legend:
Assay type in all cases: functional
[1] = Growth inhibition of human Hs 578T cells at 10 uM after 48 hrs by coulter counter method; conditions: read-out: GI
Outline: (§1)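 Single high-dose NCI 60-cell-line panel screen across nine tumor subpanels. Test solutions (0.2 mL) were added in duplicate to wells holding 1.8 mL of culture at 6 × 10⁴ cells/mL. Controls got PBS and DMSO at identical dilutions. Incubation was 48 h at 37 °C in humidified 5% CO₂. Cells were diluted 10-fold in saline, Coulter-counted and dilution-corrected. Results were expressed as percent growth inhibition versus control.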

[2] = system: UACC-62; experiment: Growth inhibition of human UACC62 cells at 10 uM after 48 hrs by coulter counter method; conditions: UACC-62, 48 h, read-out: GI; outline: as §1
[3] = system: PC-3; experiment: Growth inhibition of human PC3 cells at 10 uM after 48 hrs by coulter counter method; conditions: PC-3, 48 h, read-out: GI; outline: as §1
[4] = system: SK-MEL-2; experiment: Growth inhibition of human SK-MEL-2 cells at 10 uM after 48 hrs by coulter counter method; conditions: SK-MEL-2, 48 h, read-out: GI; outline: as §1
[5] = system: NCI-H522; experiment: Growth inhibition of human NCI-H522 cells at 10 uM after 48 hrs by coulter counter method; conditions: NCI-H522, 48 h, read-out: GI; outline: as §1
[6] = system: COLO 205; experiment: Growth inhibition of human COLO205 cells at 10 uM after 48 hrs by coulter counter method; conditions: COLO 205, 48 h, read-out: GI; outline: as §1
[7] = system: SK-MEL-28; experiment: Growth inhibition of human SK-MEL-28 cells at 10 uM after 48 hrs by coulter counter method; conditions: SK-MEL-28, 48 h, read-out: GI; outline: as §1
[8] = system: CCRF-CEM; experiment: Growth inhibition of human CCRF-CEM cells at 10 uM after 48 hrs by coulter counter method; conditions: read-out: GI; outline: as §1
[9] = system: BT-549; experiment: Growth inhibition of human BT549 cells at 10 uM after 48 hrs by coulter counter method; conditions: BT-549, 48 h, read-out: GI; outline: as §1
[10] = system: MDA-MB-468; experiment: Growth inhibition of human MDA-MB-468 cells at 10 uM after 48 hrs by coulter counter method; conditions: MDA-MB-468, 48 h, read-out: GI; outline: as §1
[11] = system: SR; experiment: Growth inhibition of human SR cells at 10 uM after 48 hrs by coulter counter method; conditions: read-out: GI; outline: as §1
[12] = system: MDA-MB-231; experiment: Growth inhibition of human MDA-MB-231 cells at 10 uM after 48 hrs by coulter counter method; conditions: MDA-MB-231, 48 h, read-out: GI; outline: as §1
[13] = system: SF-539; experiment: Growth inhibition of human SF539 cells at 10 uM after 48 hrs by coulter counter method; conditions: SF-539, 48 h, read-out: GI; outline: as §1
[14] = system: HL-60(TB); experiment: Growth inhibition of human HL-60(TB) cells at 10 uM after 48 hrs by coulter counter method; conditions: HL-60, 48 h, read-out: GI
Outline: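 Part of the NCI 60-cell-line single-high-dose panel. Cells were seeded at 6 × 10⁴ cells/mL with test solution in duplicate wells, alongside PBS/DMSO controls at identical dilutions. Plates were held 48 h at 37 °C in a humidified 5% CO₂ incubator. Cells were then diluted 10-fold in saline and counted by Coulter counter, with counts corrected for dilution. Results are percent growth of treated cells, reported as GI %.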

[15] = system: CAKI-1; experiment: Growth inhibition of human Caki1 cells at 10 uM after 48 hrs by coulter counter method; conditions: CAKI-1, 48 h, read-out: GI; outline: as §1
[16] = system: IGROV-1; experiment: Growth inhibition of human IGROV1 cells at 10 uM after 48 hrs by coulter counter method; conditions: IGROV-1, 48 h, read-out: GI; outline: as §1
[17] = system: M14; experiment: Growth inhibition of human M14 cells at 10 uM after 48 hrs by coulter counter method; conditions: M14, 48 h, read-out: GI; outline: as §1
[18] = system: HT-29; experiment: Growth inhibition of human HT-29 cells at 10 uM after 48 hrs by coulter counter method; conditions: HT-29, 48 h, read-out: GI; outline: as §1
[19] = system: A549; experiment: Growth inhibition of human A549 cells at 10 uM after 48 hrs by coulter counter method; conditions: A549, 48 h, read-out: GI; outline: as §1
[20] = system: NCI-H226; experiment: Growth inhibition of human NCI-H226 cells at 10 uM after 48 hrs by coulter counter method; conditions: NCI-H226, 48 h, read-out: GI; outline: as §1
[21] = system: HOP-92; experiment: Growth inhibition of human HOP92 cells at 10 uM after 48 hrs by coulter counter method; conditions: HOP-92, 48 h, read-out: GI; outline: as §1
[22] = system: U-251; experiment: Growth inhibition of human U251 cells at 10 uM after 48 hrs by coulter counter method; conditions: U-251, 48 h, read-out: GI; outline: as §1
[23] = system: T47D; experiment: Growth inhibition of human T47D cells at 10 uM after 48 hrs by coulter counter method; conditions: read-out: GI; outline: as §1
[24] = system: K562; experiment: Growth inhibition of human K562 cells at 10 uM after 48 hrs by coulter counter method; conditions: K562, 48 h, read-out: GI; outline: as §1
[25] = system: 786-0; experiment: Growth inhibition of human 786-0 cells at 10 uM after 48 hrs by coulter counter method; conditions: 786-0, 48 h, read-out: GI; outline: as §1
[26] = system: HCT-116; experiment: Growth inhibition of human HCT116 cells at 10 uM after 48 hrs by coulter counter method; conditions: HCT-116, 48 h, read-out: GI; outline: as §1
[27] = system: MOLT-4; experiment: Growth inhibition of human MOLT4 cells at 10 uM after 48 hrs by coulter counter method; conditions: MOLT-4, 48 h, read-out: GI; outline: as §1
[28] = system: SK-OV-3; experiment: Growth inhibition of human SKOV3 cells at 10 uM after 48 hrs by coulter counter method; conditions: SK-OV-3, 48 h, read-out: GI; outline: as §1
[29] = system: OVCAR-4; experiment: Growth inhibition of human OVCAR4 cells at 10 uM after 48 hrs by coulter counter method; conditions: OVCAR-4, 48 h, read-out: GI; outline: as §1
[30] = system: KM12; experiment: Growth inhibition of human KM12 cells at 10 uM after 48 hrs by coulter counter method; conditions: KM12, 48 h, read-out: GI; outline: as §1
[31] = system: SF-268; experiment: Growth inhibition of human SF268 cells at 10 uM after 48 hrs by coulter counter method; conditions: SF-268, 48 h, read-out: GI; outline: as §1
[32] = system: NCI-H23; experiment: Growth inhibition of human NCI-H23 cells at 10 uM after 48 hrs by coulter counter method; conditions: NCI-H23, 48 h, read-out: GI; outline: as §1
[33] = system: SN12C; experiment: Growth inhibition of human SN12C cells at 10 uM after 48 hrs by coulter counter method; conditions: read-out: GI; outline: as §1
[34] = system: MCF7; experiment: Growth inhibition of human MCF7 cells at 10 uM after 48 hrs by coulter counter method; conditions: MCF7, 48 h, read-out: GI; outline: as §1
[35] = system: UO-31; experiment: Growth inhibition of human UO31 cells at 10 uM after 48 hrs by coulter counter method; conditions: UO-31, 48 h, read-out: GI; outline: as §1
[36] = system: SNB-75; experiment: Growth inhibition of human SNB75 cells at 10 uM after 48 hrs by coulter counter method; conditions: SNB-75, 48 h, read-out: GI; outline: as §1
[37] = system: OVCAR-8; experiment: Growth inhibition of human OVCAR8 cells at 10 uM after 48 hrs by coulter counter method; conditions: OVCAR-8, 48 h, read-out: GI; outline: as §1

## O=c1c2ccccc2nc(Nc2cc(O)nc(S)n2)n1-c1ccc(Cl)cc1
[1]
  inhibition of growth at 10 µM: 30%
[2]
  inhibition of growth at 10 µM: 30%
[3]
  inhibition of growth at 10 µM: 30%
[4]
  inhibition of growth at 10 µM: 30%
[5]
  inhibition of growth at 10 µM: 30%
[6]
  inhibition of growth at 10 µM: 30%
[7]
  inhibition of growth at 10 µM: 30%
[8]
  inhibition of growth at 10 µM: 30%
[9]
  inhibition of growth at 10 µM: 30%
[10]
  inhibition of growth at 10 µM: 30%
[11]
  inhibition of growth at 10 µM: 36.4%
[12]
  inhibition of growth at 10 µM: 30%
[13]
  inhibition of growth at 10 µM: 30%
[14]
  inhibition of growth at 10 µM: 30%
[15]
  inhibition of growth at 10 µM: 30%
[16]
  inhibition of growth at 10 µM: 30%
[17]
  inhibition of growth at 10 µM: 30%
[18]
  inhibition of growth at 10 µM: 30%
[19]
  inhibition of growth at 10 µM: 30%
[20]
  inhibition of growth at 10 µM: 30%
[21]
  inhibition of growth at 10 µM: 30%
[22]
  inhibition of growth at 10 µM: 30%
[23]
  inhibition of growth at 10 µM: 30%
[24]
  inhibition of growth at 10 µM: 36.5%
[25]
  inhibition of growth at 10 µM: 30%
[26]
  inhibition of growth at 10 µM: 30%
[27]
  inhibition of growth at 10 µM: 30.8%
[28]
  inhibition of growth at 10 µM: 30%
[29]
  inhibition of growth at 10 µM: 30%
[30]
  inhibition of growth at 10 µM: 30%
[31]
  inhibition of growth at 10 µM: 30%
[32]
  inhibition of growth at 10 µM: 30%
[33]
  inhibition of growth at 10 µM: 30%
[34]
  inhibition of growth at 10 µM: 30%
[35]
  inhibition of growth at 10 µM: 30%
[36]
  inhibition of growth at 10 µM: 30%
[37]
  inhibition of growth at 10 µM: 30%
